What was measured:
Mus musculus = assay: Highest tolerated dose (p.o.) in mice.; type: functional
Procedure, shortened: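 Mice dosed orally with suspensions in 0.5% methylcellulose 4000 at 50, 200, 400 and 800 mg/kg. Muscle relaxation scored over a 2.0-h observation period on a 0 (none) to 4 (severe) scale. Acute toxicity followed for 72 h after dosing; highest tolerated oral dose given in mg/kg.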

Rattus norvegicus = assay: Inhibition of gastrocnemius twitch tension after a cumulative dose of 36.6 mg/kg iv in rats.; type: functional; conditions: for inhibition in vivo at 36.6 mg/kg: Rattus norvegicus, Gastrocnemius, iv
Procedure, shortened: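 Pithed rat gastrocnemius preparation: adult male Charles River rats (385–400 g), ether anesthesia, tracheotomy, pithed, artificially respired, bilaterally vagotomized. Tubocurarine chloride 0.075 mg/kg iv given for neuromuscular blockade, isolating direct muscle action. Compounds in tetrahydro-2-furanmethanol or DMSO, given iv as sequential 0.83, 2.5, 8.3, 25 mg/kg doses. Percent twitch tension inhibition read after the cumulative dose.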

Row | SMILES | HTD (Mus musculus) [mg/kg] | Inhibition (Rattus norvegicus) [%] | inhibition in vivo at 36.6 mg/kg (Rattus norvegicus) [%]
1 | O=C1CN(/N=C/c2ncc(-c3ccc(Cl)c(Cl)c3)o2)C(=O)[N-]1.[Na+] | >800 | -71 | –
2 | O=C1CN(/N=C/c2ncc(-c3ccc(Cl)cc3)o2)C(=O)[N-]1.[Na+] | 400 | -81 | –
3 | O=C1CN(/N=C/c2ncc(-c3ccc(F)cc3)o2)C(=O)[N-]1.[Na+] | 400 | -75 | –
4 | O=C1CN(/N=C/c2ncc(-c3ccc(Cl)c(Cl)c3)o2)C(=O)N1 | >800 | -82 | –
5 | O=C1CN(/N=C/c2ncc(-c3ccc(F)cc3)o2)C(=O)N1 | >800 | -70 | –
6 | O=C1CN(/N=C/c2ncc(-c3cccc(C(F)(F)F)c3)o2)C(=O)[N-]1.[Na+] | 50 | -69 | –
7 | O=C1CN(/N=C/c2ncc(-c3ccc([N+](=O)[O-])cc3)o2)C(=O)[N-]1.[Na+] | >800 | -84 | –
8 | Cc1ccc(-c2cnc(/C=N/N3CC(=O)NC3=O)o2)cc1 | >800 | -65 | –
9 | O=C1CN(/N=C/c2ncc(-c3cccc(Cl)c3)o2)C(=O)[N-]1.[Na+] | 400 | – | -42
10 | O=C1CN(/N=C/c2ncc(-c3ccccc3)o2)C(=O)[N-]1.[Na+] | 200 | -49 | –
11 | Cc1ccc(-c2cnc(/C=N/N3CC(=O)[N-]C3=O)o2)cc1.[Na+] | >800 | -62 | –
12 | COc1ccc(-c2cnc(/C=N/N3CC(=O)NC3=O)o2)cc1 | >800 | -47 | –
13 | O=C1CN(/N=C/c2ncc(-c3ccc(Cl)cc3)o2)C(=O)N1 | >800 | -80 | –
14 | O=C1CN(/N=C/c2ncc(-c3ccc([N+](=O)[O-])cc3)o2)C(=O)N1 | >800 | -86 | –
15 | O=C1CN(/N=C/c2ncc(-c3ccccc3[N+](=O)[O-])o2)C(=O)N1 | >800 | – | 0
16 | O=C1CN(/N=C/c2ncc(-c3cccc(C(F)(F)F)c3)o2)C(=O)N1 | 400 | -56 | –
17 | COc1ccc(-c2cnc(/C=N/N3CC(=O)[N-]C3=O)o2)cc1.[Na+] | >800 | -58 | –
18 | O=C1CN(/N=C/c2ncc(-c3ccccc3)o2)C(=O)N1 | >800 | -41 | –
19 | O=C1CN(/N=C/c2ncc(-c3ccc(Br)cc3)o2)C(=O)[N-]1.[Na+] [AZUMOLENE SODIUM] | 400 | -83 | –
20 | O=C1CN(/N=C/c2ncc(-c3ccc(Br)cc3)o2)C(=O)N1 [AZUMOLENE] | >800 | -82 | –
21 | O=C1CN(/N=C/c2ccc(-c3ccc([N+](=O)[O-])cc3)o2)C(=O)[N-]1.[Na+] [DANTROLENE SODIUM] | >400 | – | -80

Source: ChEMBL document CHEMBL1123863, “1-[[[5-(substituted phenyl)-2-oxazolyl]methylene]amino]-2,4- imidazolidinediones, a new class of skeletal muscle relaxants” (1987)
